According to ChEMBL document CHEMBL1212842, “Substrate specificity and inhibitory study of human airway trypsin-like protease” (Bioorg Med Chem, 2010):
Each block holds one molecule with its values, some of them ahead of it. Where a SMILES comes first, the peptide text is derived from it. [ ]: non-standard residue; d: D form. The star is where a group is joined. NH(3-CONH2-4-NO2-Ph) = NC(=O)c1cc(N*)ccc1[N+](=O)[O-]; AMC = Cc1cc(=O)oc2cc(N*)ccc12; 2Abz = Nc1ccccc1C(=O)O; Boc = CC(C)(C)OC(=O)*

Legend:
[1] = biological target: T1, Transmembrane protease serine 11D (Homo sapiens, UniProt O60235); assay: Inhibition of human HAT by FRET assay
T1 sequence (O60235 whole entry): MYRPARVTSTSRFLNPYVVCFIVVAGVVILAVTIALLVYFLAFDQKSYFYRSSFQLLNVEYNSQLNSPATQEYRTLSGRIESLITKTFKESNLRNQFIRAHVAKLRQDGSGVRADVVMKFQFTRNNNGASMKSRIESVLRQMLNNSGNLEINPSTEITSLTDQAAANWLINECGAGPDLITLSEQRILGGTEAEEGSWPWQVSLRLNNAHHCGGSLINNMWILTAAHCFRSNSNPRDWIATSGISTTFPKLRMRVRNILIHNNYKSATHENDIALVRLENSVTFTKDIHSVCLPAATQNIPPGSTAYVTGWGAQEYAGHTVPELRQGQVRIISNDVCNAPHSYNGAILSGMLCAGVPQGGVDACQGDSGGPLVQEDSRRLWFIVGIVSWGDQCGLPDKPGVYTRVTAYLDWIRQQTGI
Summary of the method: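 Inhibitor at increasing concentrations (0–100 nM) was preincubated for 60 min with enzyme (20 nM) in Tris-HCl, pH 7.8. Chromogenic substrate (1.8–100 µM) was then added and absorbance was followed over time. For HAT, the substrate was an ABZ/ANB-labelled tetrapeptide. Ki was calculated from the initial velocities of hydrolysis.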

[2] = biological target: T2, Suppressor of tumorigenicity 14 protein (Homo sapiens, UniProt Q9Y5Y6); assay: Inhibition of human matriptase by FRET assay
T2 sequence (Q9Y5Y6 whole entry): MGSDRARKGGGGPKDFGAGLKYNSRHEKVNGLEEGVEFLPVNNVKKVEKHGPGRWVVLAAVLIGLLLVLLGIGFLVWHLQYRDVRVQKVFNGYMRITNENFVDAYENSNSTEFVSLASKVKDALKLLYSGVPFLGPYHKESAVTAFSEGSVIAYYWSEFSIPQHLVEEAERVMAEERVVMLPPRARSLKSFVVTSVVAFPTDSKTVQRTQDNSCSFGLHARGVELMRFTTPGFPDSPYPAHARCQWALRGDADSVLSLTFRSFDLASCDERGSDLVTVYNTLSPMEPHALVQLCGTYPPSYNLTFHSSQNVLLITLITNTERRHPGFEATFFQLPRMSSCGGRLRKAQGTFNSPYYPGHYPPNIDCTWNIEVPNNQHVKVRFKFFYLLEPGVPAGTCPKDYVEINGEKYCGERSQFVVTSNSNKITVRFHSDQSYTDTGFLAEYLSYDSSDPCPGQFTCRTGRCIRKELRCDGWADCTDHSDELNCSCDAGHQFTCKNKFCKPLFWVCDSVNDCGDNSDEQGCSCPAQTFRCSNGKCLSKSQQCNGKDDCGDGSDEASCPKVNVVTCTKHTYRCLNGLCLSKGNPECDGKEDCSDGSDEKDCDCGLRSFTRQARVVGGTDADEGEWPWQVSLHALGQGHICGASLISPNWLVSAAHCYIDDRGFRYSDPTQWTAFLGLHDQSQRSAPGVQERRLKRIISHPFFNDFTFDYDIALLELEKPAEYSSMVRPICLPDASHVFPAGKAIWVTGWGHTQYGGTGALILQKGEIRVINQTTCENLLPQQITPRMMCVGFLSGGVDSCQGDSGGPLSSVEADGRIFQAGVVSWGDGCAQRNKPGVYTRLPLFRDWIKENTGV

[3] = Inhibition of human tryptase by FRET assay
[4] = Inhibition of bovine trypsin by FRET assay; design: species or system Bos taurus
[5] = organism: Homo sapiens; assay: Activity at human tryptase by FRET assay
[6] = organism: Homo sapiens; assay: Ratio of Kcat to Km for human tryptase by FRET assay
[7] = organism: Bos taurus; assay: Activity at bovine trypsin by FRET assay
[8] = organism: Bos taurus; assay: Ratio of Kcat to Km for bovine trypsin by FRET assay
[9] = substrate: Cc1cc(=O)oc2cc(NC(=O)[C@H](CCCNC(=N)N)NC(=O)[C@H](CO)NC(=O)[C@H](Cc3ccccc3)NC(=O)OC(C)(C)C)ccc12; assay: (§1) Activity at human HAT by FRET assay
[10] = substrate: N=C(N)NCCC[C@H](NC(=O)c1ccccc1N)C(=O)N[C@@H](CCC(N)=O)C(=O)N[C@@H](CC(=O)O)C(=O)N[C@@H](CCCCN)C(=O)Nc1ccc([N+](=O)[O-])c(C(N)=O)c1; assay: as §1
[11] = substrate: N=C(N)NCCC[C@H](NC(=O)c1ccccc1N)C(=O)N[C@@H](CCC(N)=O)C(=O)N[C@@H](CC(=O)O)C(=O)N[C@@H](CCCNC(=N)N)C(=O)Nc1ccc([N+](=O)[O-])c(C(N)=O)c1; assay: as §1
[12] = substrate: Cc1cc(=O)oc2cc(NC(=O)[C@H](CCCNC(=N)N)NC(=O)[C@H](CO)NC(=O)[C@H](Cc3ccccc3)NC(=O)OC(C)(C)C)ccc12; assay: (§2) Ratio of Kcat to Km for human HAT by FRET assay
[13] = substrate: N=C(N)NCCC[C@H](NC(=O)c1ccccc1N)C(=O)N[C@@H](CCC(N)=O)C(=O)N[C@@H](CC(=O)O)C(=O)N[C@@H](CCCCN)C(=O)Nc1ccc([N+](=O)[O-])c(C(N)=O)c1; assay: as §2
[14] = substrate: N=C(N)NCCC[C@H](NC(=O)c1ccccc1N)C(=O)N[C@@H](CCC(N)=O)C(=O)N[C@@H](CC(=O)O)C(=O)N[C@@H](CCCNC(=N)N)C(=O)Nc1ccc([N+](=O)[O-])c(C(N)=O)c1; assay: as §2
[15] = substrate: Cc1cc(=O)oc2cc(NC(=O)[C@H](CCCNC(=N)N)NC(=O)[C@H](CO)NC(=O)[C@H](Cc3ccccc3)NC(=O)OC(C)(C)C)ccc12; assay: (§3) Activity at human matriptase by FRET assay
[16] = substrate: N=C(N)NCCC[C@H](NC(=O)c1ccccc1N)C(=O)N[C@@H](CCC(N)=O)C(=O)N[C@@H](CC(=O)O)C(=O)N[C@@H](CCCCN)C(=O)Nc1ccc([N+](=O)[O-])c(C(N)=O)c1; assay: as §3
[17] = substrate: N=C(N)NCCC[C@H](NC(=O)c1ccccc1N)C(=O)N[C@@H](CCC(N)=O)C(=O)N[C@@H](CC(=O)O)C(=O)N[C@@H](CCCNC(=N)N)C(=O)Nc1ccc([N+](=O)[O-])c(C(N)=O)c1; assay: as §3
[18] = substrate: Cc1cc(=O)oc2cc(NC(=O)[C@H](CCCNC(=N)N)NC(=O)[C@H](CO)NC(=O)[C@H](Cc3ccccc3)NC(=O)OC(C)(C)C)ccc12; assay: (§4) Ratio of Kcat to Km for human matriptase by FRET assay
[19] = substrate: N=C(N)NCCC[C@H](NC(=O)c1ccccc1N)C(=O)N[C@@H](CCC(N)=O)C(=O)N[C@@H](CC(=O)O)C(=O)N[C@@H](CCCCN)C(=O)Nc1ccc([N+](=O)[O-])c(C(N)=O)c1; assay: as §4
[20] = substrate: N=C(N)NCCC[C@H](NC(=O)c1ccccc1N)C(=O)N[C@@H](CCC(N)=O)C(=O)N[C@@H](CC(=O)O)C(=O)N[C@@H](CCCNC(=N)N)C(=O)Nc1ccc([N+](=O)[O-])c(C(N)=O)c1; assay: as §4

Ki [1]: 54.3 nM | Ki [2]: 973 nM | Ki [3]: 2130 nM | Ki [4]: 3930 nM
Molecule: N=C(N)NCCC[C@H](NC(=O)[C@H](CC(=O)O)NC(=O)[C@H](CCC(N)=O)NC(=O)[C@H](CCCNC(=N)N)NC(=O)c1ccccc1N)C(=O)O (H-[2Abz]RQDR-OH)

Km [5]: 155 µM | kcat [5]: 42.2 ×10⁻¹ /s | kcat/Km [6]: 27.4 ×10³ /M/s | Km [7]: 1120 µM | kcat [7]: 1.4 ×10⁻¹ /s | kcat/Km [8]: 0.2 ×10³ /M/s
Molecule: N=C(N)NCCC[C@H](NC(=O)c1ccccc1N)C(=O)N[C@@H](CCC(N)=O)C(=O)N[C@@H](CC(=O)O)C(=O)N[C@@H](CCCNC(=N)N)C(=O)Nc1ccc([N+](=O)[O-])c(C(N)=O)c1 (H-[2Abz]RQDR-{NH(3-CONH2-4-NO2-Ph)})

Km [5]: 19.4 µM | kcat [5]: 53.6 ×10⁻¹ /s | kcat/Km [6]: 276 ×10³ /M/s | Km [7]: 16.5 µM | kcat [7]: 72.3 ×10⁻¹ /s | kcat/Km [8]: 442 ×10³ /M/s
Molecule: Cc1cc(=O)oc2cc(NC(=O)[C@H](CCCNC(=N)N)NC(=O)[C@H](CO)NC(=O)[C@H](Cc3ccccc3)NC(=O)OC(C)(C)C)ccc12 (Boc-Phe-Ser-Arg-{AMC})

Km [5]: 269 µM | kcat [5]: 11.8 ×10⁻¹ /s | kcat/Km [6]: 6.7 ×10³ /M/s | Km [7]: 1840 µM | kcat [7]: 0.8 ×10⁻¹ /s | kcat/Km [8]: 0.1 ×10³ /M/s
Molecule: N=C(N)NCCC[C@H](NC(=O)c1ccccc1N)C(=O)N[C@@H](CCC(N)=O)C(=O)N[C@@H](CC(=O)O)C(=O)N[C@@H](CCCCN)C(=O)Nc1ccc([N+](=O)[O-])c(C(N)=O)c1 (H-[2Abz]RQDK-{NH(3-CONH2-4-NO2-Ph)})

B1: Transmembrane protease serine 11D (Homo sapiens), O60235 (protein)
chain: MYRPARVTSTSRFLNPYVVCFIVVAGVVILAVTIALLVYFLAFDQKSYFYRSSFQLLNVEYNSQLNSPATQEYRTLSGRIESLITKTFKESNLRNQFIRAHVAKLRQDGSGVRADVVMKFQFTRNNNGASMKSRIESVLRQMLNNSGNLEINPSTEITSLTDQAAANWLINECGAGPDLITLSEQRILGGTEAEEGSWPWQVSLRLNNAHHCGGSLINNMWILTAAHCFRSNSNPRDWIATSGISTTFPKLRMRVRNILIHNNYKSATHENDIALVRLENSVTFTKDIHSVCLPAATQNIPPGSTAYVTGWGAQEYAGHTVPELRQGQVRIISNDVCNAPHSYNGAILSGMLCAGVPQGGVDACQGDSGGPLVQEDSRRLWFIVGIVSWGDQCGLPDKPGVYTRVTAYLDWIRQQTGI
Km [9]: 43.6 µM | kcat [9]: 25.4 ×10⁻¹ /s | Km [10]: 12.3 µM | kcat [10]: 24.1 ×10⁻¹ /s | Km [11]: 25.4 µM | kcat [11]: 115 ×10⁻¹ /s | kcat/Km [12]: 58.2 ×10³ /M/s | kcat/Km [13]: 195 ×10³ /M/s | kcat/Km [14]: 454 ×10³ /M/s

B2: Suppressor of tumorigenicity 14 protein (Homo sapiens), Q9Y5Y6 (protein)
chain: MGSDRARKGGGGPKDFGAGLKYNSRHEKVNGLEEGVEFLPVNNVKKVEKHGPGRWVVLAAVLIGLLLVLLGIGFLVWHLQYRDVRVQKVFNGYMRITNENFVDAYENSNSTEFVSLASKVKDALKLLYSGVPFLGPYHKESAVTAFSEGSVIAYYWSEFSIPQHLVEEAERVMAEERVVMLPPRARSLKSFVVTSVVAFPTDSKTVQRTQDNSCSFGLHARGVELMRFTTPGFPDSPYPAHARCQWALRGDADSVLSLTFRSFDLASCDERGSDLVTVYNTLSPMEPHALVQLCGTYPPSYNLTFHSSQNVLLITLITNTERRHPGFEATFFQLPRMSSCGGRLRKAQGTFNSPYYPGHYPPNIDCTWNIEVPNNQHVKVRFKFFYLLEPGVPAGTCPKDYVEINGEKYCGERSQFVVTSNSNKITVRFHSDQSYTDTGFLAEYLSYDSSDPCPGQFTCRTGRCIRKELRCDGWADCTDHSDELNCSCDAGHQFTCKNKFCKPLFWVCDSVNDCGDNSDEQGCSCPAQTFRCSNGKCLSKSQQCNGKDDCGDGSDEASCPKVNVVTCTKHTYRCLNGLCLSKGNPECDGKEDCSDGSDEKDCDCGLRSFTRQARVVGGTDADEGEWPWQVSLHALGQGHICGASLISPNWLVSAAHCYIDDRGFRYSDPTQWTAFLGLHDQSQRSAPGVQERRLKRIISHPFFNDFTFDYDIALLELEKPAEYSSMVRPICLPDASHVFPAGKAIWVTGWGHTQYGGTGALILQKGEIRVINQTTCENLLPQQITPRMMCVGFLSGGVDSCQGDSGGPLSSVEADGRIFQAGVVSWGDGCAQRNKPGVYTRLPLFRDWIKENTGV
Km [15]: 12.1 µM | kcat [15]: 42.8 ×10⁻¹ /s | Km [16]: 70.6 µM | kcat [16]: 16.3 ×10⁻¹ /s | Km [17]: 68.5 µM | kcat [17]: 67.4 ×10⁻¹ /s | kcat/Km [18]: 356 ×10³ /M/s | kcat/Km [19]: 23.1 ×10³ /M/s | kcat/Km [20]: 98.4 ×10³ /M/s
